Data taken from ChEMBL document CHEMBL3232763, “Synthesis of 6-cinnamoyl-2H-benzo[b][1,4]oxazin-3(4H)-ones and their effects on A549 lung cancer cell growth” (Eur J Med Chem, 2014).
The source made the active and inactive calls. No cut-off for these calls is given here.

Legend:
A549 [1] = assay: Cytotoxicity against human A549 cells assessed as change in cell morphology at 5 uM after 48 hrs by phase contrast microscopic analysis; format: functional, cell-based
How it was run: (§1)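 A549 cells (RPMI-1640, 10% bovine calf serum, 37 °C, 5% CO2) treated with compound at 5 µM or 0.1% DMSO control for 24 h or 48 h; morphology and cell density inspected by phase contrast microscopy.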

A549 [2] = assay: Cytotoxicity against human A549 cells assessed as decrease in cell density at 5 uM after 24 to 48 hrs by phase contrast microscopic analysis; format: functional, cell-based; how it was run: as §1
A549 [3] = assay: Cytotoxicity against human A549 cells assessed as growth inhibition measured at 48 hrs by SRB assay; format: functional, cell-based; details: for IC50: A549, 48 h
How it was run: (§2)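 Sulforhodamine B assay: A549 cells seeded in 96-well plates, exposed 48 h to 1, 5 or 10 µM or 0.1% DMSO; survival expressed relative to DMSO-treated cells; triplicate assays, mean ± SE (n = 3); IC50 at 48 h derived.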

A549 [4] = assay: Induction of autophagy in human A549 cells assessed as increase in acidic vesicles accumulation at 5 uM after 48 hrs by acridine orange staining-based fluorescence microscopic analysis; format: functional, cell-based
How it was run: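 A549 cells treated 48 h at 5 µM, then stained with acridine orange (5 µg/ml) for 1 min at room temperature, washed twice with PBS, and acidic vesicles viewed by fluorescence microscopy (200×).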

A549 [5] = assay: Induction of autophagy in human A549 cells assessed as effect on LC3-2 protein expression at 5 uM after 48 hrs by Western blot analysis; format: functional, cell-based
How it was run: (§3)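 Cells treated 48 h at 5 µM, washed with ice-cold PBS, lysed, protein quantified by Bradford; SDS electrophoresis, PVDF transfer, blocking in 5% milk/PBST; probed overnight at 4 °C with rabbit anti-human LC3b and GAPDH antibodies, HRP secondaries, film detection; LC3-II band density normalised to loading control.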

A549 [6] = assay: Cell cycle arrest in human A549 cells assessed as accumulation at G1 phase at 5 uM after 48 hrs by propidium iodide staining-based flow cytometric analysis (reference value: 50.70%); format: functional
A549 [7] = assay: Cell cycle arrest in human A549 cells assessed as accumulation at G2 phase at 5 uM after 48 hrs by propidium iodide staining-based flow cytometric analysis (reference value: 9.63%); format: functional
A549 [8] = assay: Cell cycle arrest in human A549 cells assessed as accumulation at S phase at 5 uM after 48 hrs by propidium iodide staining-based flow cytometric analysis (reference value: 39.68%); format: functional
A549 [9] = assay: Induction of apoptosis in human A549 cells assessed as chromatin condensation at 5 uM measured at 48 hrs by Hoechst 33258 staining-based fluorescence microscopic analysis; format: functional, cell-based
How it was run: (§4)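 After 48 h with 5 µM compound or 0.1% DMSO, A549 cells in 24-well plates stained with 10 µg/ml Hoechst 33258 for 30 min at 37 °C, washed twice with PBS, and nuclei examined by fluorescence microscopy for chromatin condensation and apoptotic bodies.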

A549 [10] = assay: Induction of apoptosis in human A549 cells assessed as increase in apoptotic bodies formation at 5 uM measured at 48 hrs by Hoechst 33258 staining-based fluorescence microscopic analysis; format: functional, cell-based; how it was run: as §4
A549 [11] = assay: Induction of necrosis in human A549 cells at 10 uM after 48 hrs by LDH release assay; format: functional, cell-based
How it was run: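 LDH level measured in A549 cells after 48 h with 10 µM compound or untreated control, using a commercial kit per manufacturer's instructions; mean ± SE, n = 3.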

A549 [12] = assay: Cytotoxicity against human A549 cells assessed as inhibition of cell viability at 10 uM after 48 hrs by SRB assay relative to control; format: functional; how it was run: as §2
A549 [13] = assay: Induction of autophagy in human A549 cells assessed as upregulation of LC3-2 protein expression at 5 uM after 48 hrs by Western blot analysis; format: functional, cell-based; how it was run: as §3

Row | SMILES | Activity (A549 [1]) | Activity (A549 [2]) | growth inhibition (GI) (A549 [3]) | IC50 (A549 [3]) | Activity (A549 [4]) | Activity (A549 [5]) | Activity (A549 [6]) | Activity (A549 [7]) | Activity (A549 [8]) | Activity (A549 [9]) | Activity (A549 [10]) | Activity (A549 [11]) | Activity (A549 [12]) | Activity (A549 [13])
1 | O=C1COc2ccc(C(=O)/C=C/c3ccc(OCc4ccccc4)cc3)cc2N1 | inactive |  |  |  |  |  |  |  |  |  |  |  |  | 
2 | O=C1COc2ccc(C(=O)/C=C/c3ccc4c(c3)OCO4)cc2N1 | inactive | Active | Dose-dependent effect | 16.3 µM | inactive | inactive | 63.37% | 10.33% | 26.3% | inactive | inactive | inactive |  | 
3 | COc1cc(/C=C/C(=O)c2ccc3c(c2)NC(=O)CO3)cc(OC)c1 | inactive | Active | Dose-dependent effect | 3.29 µM | Active |  | 75.46% | 15.29% | 9.25% | inactive | inactive | inactive | 24% | Active
4 | O=c1[nH]cc(F)c(=O)[nH]1 [FLUOROURACIL] |  |  |  | 0.98 µM |  |  |  |  |  |  |  |  |  | 
5 | O=C1COc2ccc(C(=O)/C=C/c3ccccc3)cc2N1 | inactive | Active | Dose-dependent effect | 5.46 µM | inactive |  | 55.27% | 12.66% | 32.08% | inactive | inactive | inactive |  | inactive
6 | O=C1COc2ccc(C(=O)/C=C/c3ccc4ccccc4c3)cc2N1 | inactive |  |  |  |  |  |  |  |  |  |  |  |  | 
7 | O=C1COc2ccc(C(=O)/C=C/c3ccc(Cl)cc3)cc2N1 | inactive |  |  |  |  |  |  |  |  |  |  |  |  | 
8 | COc1ccc(/C=C/C(=O)c2ccc3c(c2)NC(=O)CO3)c(OC)c1 | inactive | Active | Dose-dependent effect | 6.49 µM | Active |  | 57.92% | 11.5% | 30.59% | inactive | inactive | inactive |  | Active
